Results: ChEMBL document CHEMBL4411297, “Discovery, synthesis and anti-atherosclerotic activities of a novel selective sphingomyelin synthase 2 inhibitor” (Eur J Med Chem, 2019)

Assays:
[1] = Apparent volume of distribution during terminal phase in C57BL/6J mouse at 100 mg/kg/day, ig by HPLC-MS/MS analysis; type: ADME, organism-based; conditions: in vivo, po, read-out: Vz/F
Outline: (§1)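 Male C57BL/6J mice, six to eight weeks old, about 20 g, fasted 12 h with free water. Given a single intragastric dose of 25, 50 or 100 mg/kg in 10% DMSO/30% PEG-100/0.9% NaCl. Blood taken retro-orbitally at 5 min to 8 h. Plasma protein-precipitated with methanol plus internal standard, then HPLC-MS/MS on a C18 column. Noncompartmental analysis, n = 6.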

[2] = Ratio of drug level in liver to plasma in C57BL/6J mouse at 100 mg/kg/day, ig qd for 7 days measured on day 7; type: ADME, organism-based; conditions: po
Outline: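 C57BL/6J mice dosed intragastrically at 100 mg/kg once daily for 7 days; compound levels in liver and blood measured on day 7, n = 5.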

Mus musculus [3] = experiment: Anti-atherosclerotic activity in apoE knockout mouse fed with western-type diet assessed as reduction in plasma SM level at 40 mg/kg/day, ig for 7 weeks relative to control; type: functional; set-up: scale not given: the % may be the effect or the level left
Outline: (§2)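 ApoE KO mice on Western-type diet, dosed by gavage at 12.5 or 40 mg/kg/day for 7 weeks, n = 10. Blood collected at 20 weeks of age. Plasma SM measured by a previously reported method. ALT and AST read on an automated biochemical analyzer.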

[4] = MRT (0 to 8 hrs) in C57BL/6J mouse at 100 mg/kg/day, ig by HPLC-MS/MS analysis; type: ADME, organism-based; conditions: in vivo, po
Outline: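 Male C57BL/6J mice (6–8 weeks, ~20 g), fasted 12 h, given a single intragastric dose of 25, 50 or 100 mg/kg in 10% DMSO/30% PEG/0.9% NaCl. Retro-orbital blood at 5 min to 8 h; plasma protein-precipitated with methanol plus internal standard, assayed by LC-MS/MS; noncompartmental analysis. Mean ± SD, n = 6.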

Mus musculus [5] = experiment: Effect on plasma AST level in apoE knockout mouse fed with western-type diet at 12.5 to 40 mg/kg/day, ig for 7 weeks; type: ADME, organism-based; conditions: in vivo, po, 1176 h; outline: as §2
[6] = Dose normalized AUC (0 to 8 hrs) in C57BL/6J mouse at 50 mg/kg/day, ig by HPLC-MS/MS analysis; type: ADME, organism-based; conditions: in vivo, po; outline: as §1

Vd/F [1]: 28.8 L
Kp at 168 h [2]: 5
MRT [4]: 1.66 h
AUC/dose [6]: 0.12 µg·h/mL
SMILES: CCc1ccccc1COc1ccccc1C(=O)Nc1cccnc1
Activity (Mus musculus [3]): 41%
Activity (Mus musculus [5]): Non-Toxic
